# System: MS2 coat protein
# Assay: apparent Kd, MS2 coat protein; higher = weaker binding; RNA-MaP array; FMN 200 µM where present
# Outline: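 Stalled E. coli RNA polymerase produced the designs on Illumina sequencing-chip clusters. SNAP-549-labelled MS2 coat protein was added from 0.7 or 1.5 nM, doubling to 3 µM, without and then with constant ligand, in 100 mM Tris-HCl pH 7.5, 80 mM KCl, 4 mM MgCl2, BSA, DTT, yeast tRNA and Tween-20. The apparent Kd is the median of filtered per-cluster fits of green signal normalised to red-channel RNA signal and control-cluster median Fmax.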
# [1] = designed as: ON switch for flavin mononucleotide, no ligand
# [2] = ligand present: flavin mononucleotide, designed as: ON switch for flavin mononucleotide
# [3] = designed as: OFF switch for flavin mononucleotide, no ligand
# [4] = ligand present: flavin mononucleotide, designed as: OFF switch for flavin mononucleotide
sequence,measurement,setting,value
GUAGCAUUCUGAGGAUAUUCAUAUAAUAAAUAAACAUGAGGAUCACCCAUGUGGCGAAAGCCUUGGGAGAAGGCAGUAUGCUAC,apparent Kd,[1],660 nM
same,apparent Kd,[2],42.1 nM
UAAAAGCGAGGAUAUACAUGAGGAUCACCCAUGUGAAAGAAAAAUAAAAAAAAAAAAAGUAGAAGGCGCUAAAA,apparent Kd,[3],62.1 nM
same,apparent Kd,[4],58.4 nM
CAGCCCUGAGGAUAUCCCUCCUUGUACAUGAGGAUCACCCAUGUUCUCCUCUGGGCUUUGGGAGAAGGCAGGUCUC,apparent Kd,[3],26.8 nM
same,apparent Kd,[4],26.4 nM
GCCAUCGUAUGAGGAUAUGGCACCGAAACGGUGCCAGAAGGCAUGUCUAUAGACAUGAGGAUCACCCAUGUGUUAUCGAUGGCA,apparent Kd,[1],146 nM
same,apparent Kd,[2],14.8 nM
AAGUCAGCAGGAUAUGCGAUGGUGGGCUAGGUAGCUUGCCCACAUGAGGAUCACCCAUGUAGAAGGGCUGGCUA,apparent Kd,[3],72 nM
same,apparent Kd,[4],48.7 nM
AUAAUGAGAGGAUAUACAUGAGGAUCACCCAUGUUUUUAUCACGUCGUGCUCCAUUACGUAGAAGGCUCAUUUA,apparent Kd,[3],36.3 nM
same,apparent Kd,[4],53.7 nM
GGCCCGGGAGGAUAUACAUGAGGAUCACCCAUGUGCGGGCCCGGGAUCCCGGGCCCGUGUAGAAGGCCCGGGCC,apparent Kd,[3],13.4 nM
same,apparent Kd,[4],16.5 nM
ACAUAAAUUCGAGGAUAUCGGUGAUAUAAUUUACGAGAAGGCGAUAAAAGUUAUAAACUUAUAGACAUGAGGAUCACCCAUGUA,apparent Kd,[1],31 nM
same,apparent Kd,[2],30.6 nM
UUCAUGUGAGGAUAUGCGGCAUCAGGUGGGCCUGUCGCUGAGCAGAAGGCACAUGAGGAUCACCCAUGUGCUCC,apparent Kd,[3],16.4 nM
same,apparent Kd,[4],41.6 nM
UUGGACGUCGUAGGAUAUGUAGGAUAUUCCUACAUGAGGAUCACCCAUGUUGACAUGGAAGAAGGACAGAAGGACGAUCUCCAU,apparent Kd,[1],360 nM
same,apparent Kd,[2],5.49 nM
GGUUUUGUGUAAGGAUAUGCAUCACUGAGAAAUUUAGUGAGGAAGAUCACAUGAGGAUCACCCAUGUAGAAGGUACACAUGUGG,apparent Kd,[3],57.9 nM
same,apparent Kd,[4],89.2 nM
AUAAAACAUGAGGAUCACCCAUGUCAACAAAGUCGAGGAUAUGGGCAAAUAAAAUAAGAACCAGAAGGCGAAUAUU,apparent Kd,[1],223 nM
same,apparent Kd,[2],48 nM
AGUCGGAGCAGAGGAUAUACAUGAGGAUCACCCAUGUAAAUGGAAUAAGACUGGAAACAGUCAAUGUAGAAGGCUGCUCCGACA,apparent Kd,[3],68.5 nM
same,apparent Kd,[4],673 nM
ACGGCUAACCCAGUUUGAAUCUCAAGAAGGGUACACUGGGCAAGGUACAUGAGGAUCACCCAUGUACAGGAUAUUGAGAUGAGA,apparent Kd,[3],48.4 nM
same,apparent Kd,[4],74 nM
GAUAGAGAGCAGGAUAUCUUAGAAAUGUAUUAUAGAGAAGGGCUCACAUGAGGAUCACCCAUGUGGUCCUAGAU,apparent Kd,[3],16.4 nM
same,apparent Kd,[4],108 nM
GUGUUUGAUGAGGAUAUCGUUGUGGGUAUAUAGCGAGAAGGCAUUACAUGAGGAUCACCCAUGUAGUGUGGGUU,apparent Kd,[3],26.2 nM
same,apparent Kd,[4],49.4 nM
UGAUAGGACAGAGGAUAUACAGAUAGGAUCUACUAUCAAACAAUCCUCACAUGAGGAUCACCCAUGUAGAAGGCUGUCCUAUCU,apparent Kd,[3],106 nM
same,apparent Kd,[4],888 nM
UUUAUAAAUUAGAAGGCGAGAUGAAUUACAAUAGACAUGAGGAUCACCCAUGUGUAUUCAUGUCUUGAGGAUAUAGUCAUAUAU,apparent Kd,[1],118 nM
same,apparent Kd,[2],58.1 nM
GUAUCUCCUGACAUGAGGAUCACCCAUGUUUAAUUAUUAAAUCAGGAUAUCCUCUCGAAACGAGAGGAGAAGGGAUAAGAUACU,apparent Kd,[1],5.66 nM
same,apparent Kd,[2],5.72 nM
GUAGCUACAUGAGGAUCACCCAUGUAGGAUAUCGCUAUUGUAAUCAUGAAACAUGAUUACAAUAGCGAGAAGGACAUGUGCUAC,apparent Kd,[3],20.9 nM
same,apparent Kd,[4],25.2 nM
UGUCCAUAGCAGAAGGACAUGAAUAAAUAUGAAAACAUGAGGAUCACCCAUGUAGGAUAUGCUAUGGACUAAGAGCGAAAGCUC,apparent Kd,[3],7.68 nM
same,apparent Kd,[4],49.3 nM
AGGUAACAUGAGGAUCACCCAUGUCAGGAUAUCAGUAAGAUGAGUAUAGAAGAGAGUAUGAGAAGGGACUAUAU,apparent Kd,[3],31 nM
same,apparent Kd,[4],25.6 nM
AAAUUAGUUGUAGGAUAUCGGUCGAACAUCUCACGAGAAGGGCAACAUGAGGAUCACCCAUGUAGGUCGCCUACGUAAGAUCGC,apparent Kd,[3],5.84 nM
same,apparent Kd,[4],6.71 nM
GCCAUCGCAUGAGGAUAUGCUCCGGUUUCCGGAGCAGAAGGCAUGUCGUAAGACAUGAGGAUCACCCAUGUAGUCAAGAUGGCA,apparent Kd,[1],912 nM
same,apparent Kd,[2],41.5 nM
UGUGUGUGGGCAGGAUAUGCAUGAAUAUAUAUGAUGUAGUGUGAUGUAACAUGAGGAUCACCCAUGUAGAAGGGCCGGUGUAUG,apparent Kd,[3],145 nM
same,apparent Kd,[4],234 nM
UUUUGAAAGUGAGGAUAUGACAUGAGGAUCACCCAUGUAAAGGGAGUUGAAUAUAUAGAAAGAUAUCAGAAGGCACAAAUGUUU,apparent Kd,[3],178 nM
same,apparent Kd,[4],497 nM
GUCGAGUGAGGAUAUGGUGAGUAGUGCCUGAGCGCUGCUCACCAGAAGGCACAUGAGGAUCACCCAUGUAUGUC,apparent Kd,[3],13.7 nM
same,apparent Kd,[4],20.7 nM
UGAGGACAUGAGGAUCACCCAUGUAAGGAUAUGCGGAGAGUUUGGAGAGGUUGAGGAGGCAGAAGGUACAGGAU,apparent Kd,[3],89.5 nM
same,apparent Kd,[4],58.5 nM
UCCACUGCUGAGAAGGGAUCCGUGUGGUUCGAAUCAGGAUAUCGAUACAGUGCAGCAUGAGGACAUGAGGAUCACCCAUGUAUU,apparent Kd,[1],16 nM
same,apparent Kd,[2],13 nM
GGCGGCGGACAAGGAUAUAAGACGCGGACCAAAUUAGAAGGUGUCAUCUGGCAAUGCGAAAGCAGACAUGAGGAUCACCCAUGU,apparent Kd,[1],78.9 nM
same,apparent Kd,[2],72.7 nM
AAUAAUAAUGUCAGGAUAUCUAGAGCUUCGGCUCUAGAGAAGGGACAUGAGGAUCACCCAUGUCACUCAAUAAU,apparent Kd,[3],16.2 nM
same,apparent Kd,[4],27.2 nM
CGCAUCUCUUCAAUUCCUUCACAUGAGGAUCACCCAUGUAGGGAGGAUAUGCAAGCCUAUUGGCGGCAGAAGGCCCUGCAAUGG,apparent Kd,[3],177 nM
same,apparent Kd,[4],86.9 nM
GCAUCCCAUGUCAGGAUAUGCUGUACCUUGGUACAGCAGAAGGGACAUGAGGAUCACCCAUGUGCCUAGGAUGC,apparent Kd,[3],51.2 nM
same,apparent Kd,[4],438 nM
AAAAAAAAAACUCAGGAUAUAGAUCGUUGAACAUGAGGAUCACCCAUGUAGUGAAAAGCGAAAAACUAGAAGGGAGGAAAAAAAAA,apparent Kd,[1],28.9 nM
same,apparent Kd,[2],19.8 nM
GCACGGAUGGUAGGAUAUCAUUGCGAUUAGCUAUGAGAAGGACCACAUGAGGAUCACCCAUGUCCUCUAAUUAGCCUUCCGUGC,apparent Kd,[3],179 nM
same,apparent Kd,[4],297 nM
GGGUCAACAUGAGGAUCACCCAUGUAGGAUAUCGCUAUUGUAAUCAUGAAACAUGAUUACAAUAGCGAGAAGGACAUAUGCGGG,apparent Kd,[3],42 nM
same,apparent Kd,[4],74.1 nM
CAGCAAUGUGAGAAGGCUGCUCCGAUAAGGAGCAGAGGAUAUUACAUGAGGAUCACCCAUGUAUGAACCAAUAGCUGAAAUAAA,apparent Kd,[3],6.01 nM
same,apparent Kd,[4],28.3 nM
CUUAUGUGAGGAUAUCAGUAGUAAAAAAAUAAAAUUACUACUGAGAAGGCACAUGAGGAUCACCCAUGUGCCUC,apparent Kd,[3],14.4 nM
same,apparent Kd,[4],13.4 nM
CGCUCACAUGAGGAUCACCCAUGUCCUAGGAGGUCAGGAUAUAGCCCGCAUCCGCUGCGGCUAGAAGGGACAGCUG,apparent Kd,[1],203 nM
same,apparent Kd,[2],68.6 nM
GUGGUACAUGAGGAUCACCCAUGUUAGGAUAUCGCGUGAGGUAAAACUUACACACACACGAGAAGGGACGACAU,apparent Kd,[3],88.6 nM
same,apparent Kd,[4],56.2 nM
UGAACUAUGUAGAAGGCCCACAUUAAUAUGUAGGGAGGAUAUACAUGAGGAUCACCCAUGUAAAGAGCAAGAGGAUUUAACAGA,apparent Kd,[3],10.3 nM
same,apparent Kd,[4],21.7 nM
UUGGACGUCGUAGGAUAGGUAGGAUAUUCCUACAUGAGGAUCACCCAUGUUGACAUGGAAGAAGGACAGAAGGACGAUGUCCAU,apparent Kd,[1],142 nM
same,apparent Kd,[2],5.7 nM
UGUGUGAGACAGGAUAUGCCGGAUAUAGUACUGGUAGAAGGGUCUACAUGAGGAUCACCCAUGUGGCCGGCCGG,apparent Kd,[3],16.8 nM
same,apparent Kd,[4],25 nM
ACAUGAGGAUCACCCAUGUGGACAUAGGAUAUUGGUGGUCAGGCGUGUUAUACAGGAUAGGUCUGCGAGAAGGGUGUGCGUUGC,apparent Kd,[1],84.9 nM
same,apparent Kd,[2],75 nM
AAUGUAUCCUCGGGAUCCACAUGAGGAUCACCCAUGUAGACUCAGGAUAUCCAAUGCGUUGGCAGGGAGAAGGGAGCUCGCAUG,apparent Kd,[3],33.7 nM
same,apparent Kd,[4],38.7 nM
UAAAUUUUAUGAUAUUAUGACAUUAGAAGGCUGUACAUGUUGAUACAUGAGGAUCACCCAUGUAUAGAGGAUAUAGACAAUUAU,apparent Kd,[3],40.5 nM
same,apparent Kd,[4],92.6 nM
CAGCUGAAAGUCAGGAUAUCUAGAGCCUCGGCUCUAGAGAAGGGACAUGAGGAUCACCCAUGUCACUCCAGCUG,apparent Kd,[3],18.4 nM
same,apparent Kd,[4],20 nM
UAAUCUCAGAUAGGAUAUAUAGGAUAACUUAAGACCUAACAUGAGGAUCACCCAUGUGAUUAUUCGUAGAAGGAUCAUUGAACU,apparent Kd,[1],254 nM
same,apparent Kd,[2],251 nM

# Reference: the EternaBench riboswitch data
